Screens deposited in PubChem BioAssay by several laboratories.
PP5 primary: PP5 (human) phosphatase inhibition | inhibition, % at 6.7 µM | 0.18% of 320,000 active | AID 1987 | purified PP5c, OMFP substrate fluorescence | P53041;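 active = inhibition above the campaign's mean inhibition across all tested compounds plus 3 SD, cut at about 9.5% in these data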;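 note: 0% = DMSO only and 100% = 100 µM cantharidin control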
Target sequence (P53041 whole entry, looked up): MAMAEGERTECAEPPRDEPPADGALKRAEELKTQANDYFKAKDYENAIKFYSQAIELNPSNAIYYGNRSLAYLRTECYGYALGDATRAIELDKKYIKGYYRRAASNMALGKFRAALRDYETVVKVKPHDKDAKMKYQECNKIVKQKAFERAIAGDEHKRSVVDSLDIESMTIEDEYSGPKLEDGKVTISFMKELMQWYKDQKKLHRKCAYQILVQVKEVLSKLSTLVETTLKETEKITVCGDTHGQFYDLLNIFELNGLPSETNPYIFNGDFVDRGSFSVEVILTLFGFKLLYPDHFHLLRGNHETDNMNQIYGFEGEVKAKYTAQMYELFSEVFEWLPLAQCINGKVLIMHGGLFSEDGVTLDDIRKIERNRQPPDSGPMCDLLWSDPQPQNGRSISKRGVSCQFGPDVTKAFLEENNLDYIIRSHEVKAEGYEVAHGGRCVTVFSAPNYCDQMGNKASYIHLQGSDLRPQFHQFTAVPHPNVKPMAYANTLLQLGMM
ARFGAP1 inhibitor: inhibits rat ARF GTPase activating protein 1. Q62848. Arfgap1-stimulated ARF1 GTP hydrolysis, GDP FP detection. inhibition, % at 16.5 µM. 0.26% of 360,000 active. AID 651572;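 active = inhibition above a per-plate limit, mean inhibition of low control wells plus 3 SD, cut at about 25% in these data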;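 note: 0% = DMSO wells with enzyme and 100% = wells lacking Arfgap1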
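system = rat Arfgap1 catalytic domain, aa 1-136 | technique = FP, GDP Alexa 633 tracer displaced from anti-GDP antibody, 620/688 nm | compound = one concentration, 16.5 µM, DMSO 1.26% | medium = HEPES-based buffer, pH 7.5 | timing = compound-enzyme preincubation 20 min, reaction 120 min, detection 60 min, 25 °C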
PKD1 kinase inh: blocks activity of human protein kinase D1; PKD1 kinase fluorescence polarization assay; 0.056% of 200,000 active; inhibition, % (test concentration not listed); in the data active = inhibition above about 50%
ASAP1 GAP inh: blocks human ASAP1-stimulated Arf1 GTP hydrolysis | Q9ULH1 | GDP FP detection | inhibition, % at 16.5 µM | 0.19% of 360,000 active | AID 624377; in the data active = inhibition above about 25%;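 note: 0% = vehicle with enzyme and substrate and 100% = no enzyme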
ARFGAP1 inh conf: rat ARFGAP1 inhibition, confirmed; shares compounds with ARFGAP1 inhibitor; ARFGAP1-stimulated ARF1 GTP hydrolysis, GDP tracer FP; inhibition, % at 16.5 µM; 30% of 890 active; AID 651608;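 active = average inhibition over triplicates above the hit cutoff set in the earlier primary screen, cut at about 25% in these data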;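 note: 0% = Arfgap1 plus ARF1-GTP with DMSO and 100% = wells lacking Arfgap1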
An asterisk follows results filed as active; . = no result shown. Hits are enriched below; roughly 0.54% of the tested compounds scored in any of these assays.

SMILES | PP5 primary | ARFGAP1 inhibitor | PKD1 kinase inh | ASAP1 GAP inh | ARFGAP1 inh conf
CC(=O)Nc1ccc(NC(=O)CSc2ccc(C(F)(F)F)cc2[N+](=O)[O-])cc1 | 3 | -4 | 11 | 7 | .
O=C(COC(=O)C1CCC1)Nc1cc(S(=O)(=O)N2CCCCC2)ccc1Cl | 2 | 6 | . | -14 | .
COC(=O)[C@]12C[C@H](CC(=O)NCc3cccc4ccccc34)C(=O)N(CCC3=CCCCC3)C1=C[C@H](COCc1ccccc1)O[C@@H]2C | . | 4 | . | -1 | .
Cc1ccc2nc(SCC(=O)NC3CCCCC3)nc(=O)n2c1 | 1 | 10 | . | -6 | .
COc1ccc(NC(=O)NNC(=O)COc2ccc3cc(Br)ccc3c2)cc1OC | 0 | 51* | . | 8 | 85*
COc1ccc(OC)c(-n2nnnc2SCC(=O)Nc2ccc3c(c2)OCCO3)c1 | 0 | 49* | -5 | 11 | 45*
N=C1C(c2nc(-c3ccc(Br)cc3)cs2)=C(O)CN1NC(=O)c1ccc([N+](=O)[O-])cc1 | -1 | -5 | 0 | 21 | .
O=C(CCc1c[nH]c2ccccc12)Nc1ccc(Nc2ccccc2)cc1 | . | 27* | . | 7 | 22
CCOc1ccccc1C(=O)N(CN1CCCC1=O)c1cccc(Cl)c1 | 3 | 38* | -2 | 13 | 7
COc1ccc(NC(=O)CN(C)C(=O)c2cn(-c3ccccc3)nc2-c2ccc(Cl)cc2)cc1 | 4 | 27* | . | 1 | 9
COc1ccc(OC)c(C2C(C(=O)Nc3nc4ccccc4s3)=C(C)NC3=C2C(=O)CCC3)c1 (stereo unspecified) | 5 | 25* | -3 | 18 | 22
CC(=O)Nc1ccc(S(=O)(=O)N2CCN(c3cc(C)nc4ccccc34)CC2)cc1 | 1 | 2 | -4 | 6 | .
CC(C)(C)OC(=O)N1O[C@H]2C=C[C@@H]1C2 | . | 9 | . | 1 | .
NC1=NC(=O)/C(=C\c2ccc(O)c([N+](=O)[O-])c2)S1 | 1 | 5 | 5 | -4 | .
C(=N\Nc1ccc2ccccc2n1)/c1ccc2c(c1)OCCO2 | -2 | 12 | 1 | 2 | .
CCCCCCCCN1C(=O)[C@H](CC(=O)N2CCN(C(=O)OCC)CC2)C[C@@]2(C(=O)OCC)CCCC=C12 | . | -3 | . | -1 | .
COCc1cc(N2CCNC[C@H]2C)ccc1N1CCN(Cc2ccccc2)[C@H](C)C1 | . | 0 | . | 1 | .
O=C(Nc1cc([N+](=O)[O-])ccc1Cl)c1cccnc1 | -1 | 25* | . | -10 | 4
CC(=O)N1CCc2c(sc(NC(=O)c3ccc(S(=O)(=O)N(C)CC4CCCO4)cc3)c2C(N)=O)C1 (stereo unspecified) | . | 29* | . | 4 | 1
COc1ccc2oc(C(=O)OCC(=O)N3CCCC(C)C3)c(C)c2c1 (stereo unspecified) | 3 | 19 | . | 8 | .
Cc1c(CC(=O)NCCCO)c(=O)oc2cc3c(cc12)CCC(C)(C)O3 | 0 | -4 | . | -1 | .
CCCNC(=O)Cn1cnc2sc(C(=O)N3CCN(c4ccc(F)cc4)CC3)c(C)c2c1=O | 0 | 26* | 4 | 6 | 4
CC1(c2nnnn2Cc2ccccc2)CCC(=O)N1Cc1ccc(F)cc1 (stereo unspecified) | . | 1 | . | -8 | .
O=c1cc(Nc2ccc3c(c2)OCCO3)[nH]c(=O)n1Cc1ccc(F)cc1 | -10 | 27* | -6 | -4 | -2
O=C(CC1c2cc(F)ccc2C=C(c2ccsc2)N1c1ccc(C#CCCO)cc1)c1ccco1 (stereo unspecified) | . | 25* | . | 10 | -1
SMILES | PP5 primary | ARFGAP1 inhibitor | PKD1 kinase inh | ASAP1 GAP inh | ARFGAP1 inh conf
COc1ccc(Nc2nnc(SCC(=O)NC3CCCC3)s2)cc1 | . | -5 | . | -15 | .
Cc1ccccc1NC(=O)Cc1nc(COC(=O)c2cc([N+](=O)[O-])ccc2N)cs1 | 4 | 29* | . | 0 | 23
Cc1cccc(/C=N/Nc2ccc3ccccc3n2)c1 | 0 | 25* | 2 | 13 | 3
Cc1cc(C)c(NS(=O)(=O)c2ccc(NC(=O)c3cccs3)cc2)c(C)c1 | 5 | 9 | -10 | 9 | .
COc1ccc(-n2nc(C(=O)NCC(=O)Nc3cccc(Cl)c3)c3ccccc3c2=O)cc1OC | -6 | 28* | . | 6 | 25*
CC1(C(=O)NS(=O)(=O)c2ccc(F)cc2F)CCN1C(=O)CC1CCCC1 (stereo unspecified) | . | 9 | . | 10 | .
O=c1cc(Nc2ccc3c(c2)OCCO3)[nH]c(=O)n1-c1ccc(Br)cc1 | -1 | -10 | -1 | -4 | .
O=C(N/N=C/c1cc(Br)ccc1O)Nc1ccccc1 | 4 | 25* | 6 | 5 | 14
Cc1ccc2nc(SCC(=O)c3ccc(Cl)cc3)nc(=O)n2c1 | -1 | 27* | . | 16 | 50*
O=S(=O)(c1ccccc1F)N1CCN(CC(O)c2ccccc2)CC1 (stereo unspecified) | 0 | -9 | 5 | -5 | .
Cc1ccccc1NC(=O)Cc1nc(COC(=O)c2cc(Br)ccc2O)cs1 | 1 | 7 | . | 3 | .
COc1cc(OC)cc(C(=O)Nc2ccccc2-c2nnn(CC(=O)Nc3cc(C)on3)n2)c1 | 4 | 25* | . | 10 | 31*
CCCCc1c(-c2ccccc2OC)ncn1Cc1ccc(OC)c(Cl)c1 | . | 20 | . | 1 | .
COc1ccc([C@H]2C[C@@H](n3cc(COC(=O)c4ccccc4)nn3)[C@H](O)CN2C(=O)C2CCCCC2)cc1 | . | 26* | . | 3 | 1
CC(C)(C)OC(=O)[C@H](Cc1ccccc1)NC(=O)c1nc[nH]c1C(=O)N1CCN(C(=O)OC(C)(C)C)CC1 | 2 | -1 | . | 7 | .
C[C@@H]1CN([C@@H](C)CO)C(=O)CCCn2nncc2CO[C@H]1CN(C)Cc1cccc(O)c1 | . | -2 | . | -2 | .
C=CCN=C1NC(c2ccccc2C(F)(F)F)C(C(=O)OC)=C(C)N1Cc1ccccc1C(F)(F)F (stereo unspecified) | . | 0 | . | 6 | .
Oc1ccc2ccccc2c1CNc1ccc2ccccc2c1 | . | 30* | . | 19 | 11
COc1ccc(Sc2nc(-c3ccccn3)ncc2OC)cc1 | 6 | -7 | -4 | 3 | .
Cn1c2ccccc2c(=O)c2ccc(-c3ccc4c(c3)OCO4)cc21 | 0 | 37* | . | 10 | 90*
